Experimental data: ChEMBL document CHEMBL3808372, “Identification of quinones as novel PIM1 kinase inhibitors” (Bioorg Med Chem Lett, 2016)

Legend:
[1] = biological target: Tyrosine-protein kinase ABL1 (Homo sapiens) (UniProt P00519); test: Inhibition of human ABL1 kinase phosphorylation (229 to 512 amino acid residues) assessed as enzyme activity at 10 uM by KINOMEScan assay; parameters: scale not given: the % may be the effect or the level left
How it was run: (§1)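 Competition binding screen on a 100-kinase KINOMEscan panel, compound tested at a single 10 μM concentration. Primary binding read-out expressed as % Ctrl = (test compound signal − positive control signal)/(negative control signal − positive control signal) × 100, with lower values meaning stronger binding.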

[2] = biological target: RAC-alpha serine/threonine-protein kinase (Homo sapiens) (UniProt P31749); test: Inhibition of human Akt1 expressed in bacterial system assessed as enzyme activity at 10 uM by KINOMEScan assay; parameters: scale not given: the % may be the effect or the level left
RAC-alpha serine/threonine-protein kinase (Homo sapiens), sequence (P31749 whole entry): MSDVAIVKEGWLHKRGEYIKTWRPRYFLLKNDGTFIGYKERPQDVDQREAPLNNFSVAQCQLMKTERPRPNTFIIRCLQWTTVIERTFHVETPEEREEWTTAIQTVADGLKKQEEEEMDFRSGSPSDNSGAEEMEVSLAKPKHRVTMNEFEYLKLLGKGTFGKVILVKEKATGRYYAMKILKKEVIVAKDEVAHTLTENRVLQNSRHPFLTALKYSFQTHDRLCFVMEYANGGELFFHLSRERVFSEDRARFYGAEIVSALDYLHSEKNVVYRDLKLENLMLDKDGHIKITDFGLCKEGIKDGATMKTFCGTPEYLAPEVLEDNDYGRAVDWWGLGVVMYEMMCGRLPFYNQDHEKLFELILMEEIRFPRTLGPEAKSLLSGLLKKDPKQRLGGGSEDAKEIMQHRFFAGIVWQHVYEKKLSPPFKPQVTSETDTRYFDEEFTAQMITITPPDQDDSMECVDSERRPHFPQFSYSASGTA
How it was run: (§2)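 Commercial KINOMEscan binding panel of 100 kinases, test compound at 10 μM. Results are primary-screen binding interactions expressed as % Ctrl = (test compound signal − positive control signal)/(negative control signal − positive control signal) × 100. Lower % Ctrl means stronger binding.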

[3] = biological target: RAC-beta serine/threonine-protein kinase (Homo sapiens) (UniProt P31751); test: Inhibition of human Akt2 expressed in bacterial system assessed as enzyme activity at 10 uM by KINOMEScan assay; parameters: scale not given: the % may be the effect or the level left; how it was run: as §2
[4] = biological target: Tyrosine-protein kinase BTK (Homo sapiens) (UniProt Q06187); test: Inhibition of full length human BTK assessed as enzyme activity at 10 uM by KINOMEScan assay; parameters: scale not given: the % may be the effect or the level left; how it was run: as §2
[5] = biological target: Cyclin-dependent kinase 2 (Homo sapiens) (UniProt P24941); test: Inhibition of full length human CDK2 expressed in bacterial system assessed as enzyme activity at 10 uM by KINOMEScan assay; parameters: scale not given: the % may be the effect or the level left; how it was run: as §1
[6] = biological target: Serine/threonine-protein kinase Chk1 (Homo sapiens) (UniProt O14757); test: Inhibition of human CHEK1 (1 to 289 amino acid residues) assessed as enzyme activity at 10 uM by KINOMEScan assay expressed in bacterial system assessed as enzyme activity at 10 uM by KINOMEScan assay; parameters: scale not given: the % may be the effect or the level left; how it was run: as §1
[7] = biological target: Serine/threonine-protein kinase DCLK1 (Homo sapiens) (UniProt O15075); test: Inhibition of human DCAMKL1 (270 to 662 amino acid residues) assessed as enzyme activity at 10 uM by KINOMEScan assay; parameters: scale not given: the % may be the effect or the level left; how it was run: as §1
[8] = biological target: Fibroblast growth factor receptor 2 (Homo sapiens) (UniProt P21802); test: Inhibition of human FGFR2 (457 to 769 amino acid residues) assessed as enzyme activity at 10 uM by KINOMEScan assay expressed in bacterial system assessed as enzyme activity at 10 uM by KINOMEScan assay; parameters: scale not given: the % may be the effect or the level left; how it was run: as §2
[9] = biological target: Fibroblast growth factor receptor 3 (Homo sapiens) (UniProt P22607); test: Inhibition of human FGFR3 (442 to 771 amino acid residues) assessed as enzyme activity at 10 uM by KINOMEScan assay expressed in bacterial system assessed as enzyme activity at 10 uM by KINOMEScan assay; parameters: scale not given: the % may be the effect or the level left; how it was run: as §1
[10] = biological target: Inhibitor of nuclear factor kappa-B kinase subunit alpha (Homo sapiens) (UniProt O15111); test: Inhibition of full length human IKK-alpha assessed as enzyme activity at 10 uM by KINOMEScan assay; parameters: scale not given: the % may be the effect or the level left; how it was run: as §1
Inhibitor of nuclear factor kappa-B kinase subunit alpha (Homo sapiens), sequence (O15111 whole entry): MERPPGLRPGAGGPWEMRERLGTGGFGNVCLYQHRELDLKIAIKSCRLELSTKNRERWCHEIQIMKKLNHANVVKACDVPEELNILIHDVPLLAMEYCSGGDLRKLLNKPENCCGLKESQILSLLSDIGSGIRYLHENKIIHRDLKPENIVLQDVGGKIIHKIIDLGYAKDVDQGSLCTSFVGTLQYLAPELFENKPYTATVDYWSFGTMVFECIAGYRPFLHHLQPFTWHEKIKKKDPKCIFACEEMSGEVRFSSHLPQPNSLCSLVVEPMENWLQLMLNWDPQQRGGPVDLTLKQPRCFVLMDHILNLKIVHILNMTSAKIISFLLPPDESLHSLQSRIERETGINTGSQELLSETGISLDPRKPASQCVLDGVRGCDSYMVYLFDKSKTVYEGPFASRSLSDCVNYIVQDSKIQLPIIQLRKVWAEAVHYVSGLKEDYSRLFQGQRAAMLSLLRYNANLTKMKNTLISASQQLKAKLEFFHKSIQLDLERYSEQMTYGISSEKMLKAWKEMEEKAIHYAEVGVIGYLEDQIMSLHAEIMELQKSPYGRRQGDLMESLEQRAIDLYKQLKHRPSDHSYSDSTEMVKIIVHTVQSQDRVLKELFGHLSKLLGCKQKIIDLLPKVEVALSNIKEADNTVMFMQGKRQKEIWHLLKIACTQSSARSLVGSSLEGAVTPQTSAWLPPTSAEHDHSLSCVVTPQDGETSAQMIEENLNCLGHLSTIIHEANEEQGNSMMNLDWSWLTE

[11] = biological target: Mitogen-activated protein kinase 8 (Homo sapiens) (UniProt P45983); test: Inhibition of full length human JNK1 assessed as enzyme activity at 10 uM by KINOMEScan assay; parameters: scale not given: the % may be the effect or the level left; how it was run: as §1
Mitogen-activated protein kinase 8 (Homo sapiens), sequence (P45983 whole entry, the tested form may be a part): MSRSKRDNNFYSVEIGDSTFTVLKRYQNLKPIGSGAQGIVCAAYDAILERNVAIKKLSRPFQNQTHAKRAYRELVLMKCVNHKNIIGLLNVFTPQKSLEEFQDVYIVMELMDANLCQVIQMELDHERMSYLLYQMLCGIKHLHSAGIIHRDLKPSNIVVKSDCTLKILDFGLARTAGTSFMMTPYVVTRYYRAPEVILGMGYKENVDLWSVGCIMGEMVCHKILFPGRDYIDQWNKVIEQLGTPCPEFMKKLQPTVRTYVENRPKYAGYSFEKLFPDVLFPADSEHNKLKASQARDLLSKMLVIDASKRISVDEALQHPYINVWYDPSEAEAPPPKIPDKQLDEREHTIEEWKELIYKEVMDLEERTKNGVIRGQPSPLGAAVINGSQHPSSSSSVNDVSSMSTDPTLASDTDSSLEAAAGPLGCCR

[12] = tested on: Mast/stem cell growth factor receptor Kit (Homo sapiens), P10721 [V559D,T670I]; test: Inhibition of human KIT V559D/T670I mutant (545 to 952 amino acid residues) expressed in bacterial system assessed as enzyme activity at 10 uM by KINOMEScan assay; parameters: scale not given: the % may be the effect or the level left; how it was run: as §2
[13] = biological target: Dual specificity mitogen-activated protein kinase kinase 1 (Homo sapiens) (UniProt Q02750); test: Inhibition of full length human MEK1 assessed as enzyme activity at 10 uM by KINOMEScan assay; parameters: scale not given: the % may be the effect or the level left; how it was run: as §1
Dual specificity mitogen-activated protein kinase kinase 1 (Homo sapiens), sequence (Q02750 whole entry, the tested form may be a part): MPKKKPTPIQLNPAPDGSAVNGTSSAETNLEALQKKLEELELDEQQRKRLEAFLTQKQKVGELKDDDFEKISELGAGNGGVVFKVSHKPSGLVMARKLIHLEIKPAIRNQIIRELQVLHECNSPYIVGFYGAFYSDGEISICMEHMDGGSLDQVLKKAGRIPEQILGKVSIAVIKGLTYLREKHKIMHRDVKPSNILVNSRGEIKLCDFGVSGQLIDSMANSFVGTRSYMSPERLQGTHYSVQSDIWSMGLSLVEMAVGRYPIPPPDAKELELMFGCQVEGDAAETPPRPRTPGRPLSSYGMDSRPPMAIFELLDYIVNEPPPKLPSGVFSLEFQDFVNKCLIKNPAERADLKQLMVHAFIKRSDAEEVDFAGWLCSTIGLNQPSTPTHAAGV

[14] = biological target: Hepatocyte growth factor receptor (Homo sapiens) (UniProt P08581); test: Inhibition of human MET (1010 to 1367 amino acid residues) expressed in bacterial system assessed as enzyme activity at 10 uM by KINOMEScan assay; parameters: scale not given: the % may be the effect or the level left; how it was run: as §2
[15] = biological target: Mitogen-activated protein kinase kinase kinase 9 (Homo sapiens) (UniProt P80192); test: Inhibition of human MLK1 (88 to 426 amino acid residues) expressed in bacterial system assessed as enzyme activity at 10 uM by KINOMEScan assay; parameters: scale not given: the % may be the effect or the level left; how it was run: as §1
[16] = biological target: Serine/threonine-protein kinase PAK 2 (Homo sapiens) (UniProt Q13177); test: Inhibition of human PAK2 (151 to 525 amino acid residues) expressed in bacterial system assessed as enzyme activity at 10 uM by KINOMEScan assay; parameters: scale not given: the % may be the effect or the level left; how it was run: as §1
[17] = biological target: Cyclin-dependent kinase 16 (Homo sapiens) (UniProt Q00536); test: Inhibition of human PCTK1 (160 to 474 amino acid residues) assessed as enzyme activity at 10 uM by KINOMEScan assay; parameters: scale not given: the % may be the effect or the level left; how it was run: as §2
[18] = biological target: Platelet-derived growth factor receptor beta (Homo sapiens) (UniProt P09619); test: Inhibition of human PDGFRB (582 to 1009 amino acid residues) expressed in bacterial system assessed as enzyme activity at 10 uM by KINOMEScan assay; parameters: scale not given: the % may be the effect or the level left; how it was run: as §2
[19] = biological target: Serine/threonine-protein kinase PLK1 (Homo sapiens) (UniProt P53350); test: Inhibition of human PLK1 (33 to 325 amino acid residues) assessed as enzyme activity at 10 uM by KINOMEScan assay; parameters: scale not given: the % may be the effect or the level left
How it was run: (§3)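 Single-concentration competition binding screen (KINOMEscan) across a 100-kinase panel at 10 μM. Primary binding read-out is reported as % of control: (test signal − positive-control signal)/(negative-control signal − positive-control signal) × 100. Lower values indicate stronger binding.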

[20] = biological target: Serine/threonine-protein kinase PLK4 (Homo sapiens) (UniProt O00444); test: Inhibition of human PLK4 (1 to 273 amino acid residues) assessed as enzyme activity at 10 uM by KINOMEScan assay; parameters: scale not given: the % may be the effect or the level left; how it was run: as §3
Serine/threonine-protein kinase PLK4 (Homo sapiens), sequence (O00444 whole entry, the tested form may be a part): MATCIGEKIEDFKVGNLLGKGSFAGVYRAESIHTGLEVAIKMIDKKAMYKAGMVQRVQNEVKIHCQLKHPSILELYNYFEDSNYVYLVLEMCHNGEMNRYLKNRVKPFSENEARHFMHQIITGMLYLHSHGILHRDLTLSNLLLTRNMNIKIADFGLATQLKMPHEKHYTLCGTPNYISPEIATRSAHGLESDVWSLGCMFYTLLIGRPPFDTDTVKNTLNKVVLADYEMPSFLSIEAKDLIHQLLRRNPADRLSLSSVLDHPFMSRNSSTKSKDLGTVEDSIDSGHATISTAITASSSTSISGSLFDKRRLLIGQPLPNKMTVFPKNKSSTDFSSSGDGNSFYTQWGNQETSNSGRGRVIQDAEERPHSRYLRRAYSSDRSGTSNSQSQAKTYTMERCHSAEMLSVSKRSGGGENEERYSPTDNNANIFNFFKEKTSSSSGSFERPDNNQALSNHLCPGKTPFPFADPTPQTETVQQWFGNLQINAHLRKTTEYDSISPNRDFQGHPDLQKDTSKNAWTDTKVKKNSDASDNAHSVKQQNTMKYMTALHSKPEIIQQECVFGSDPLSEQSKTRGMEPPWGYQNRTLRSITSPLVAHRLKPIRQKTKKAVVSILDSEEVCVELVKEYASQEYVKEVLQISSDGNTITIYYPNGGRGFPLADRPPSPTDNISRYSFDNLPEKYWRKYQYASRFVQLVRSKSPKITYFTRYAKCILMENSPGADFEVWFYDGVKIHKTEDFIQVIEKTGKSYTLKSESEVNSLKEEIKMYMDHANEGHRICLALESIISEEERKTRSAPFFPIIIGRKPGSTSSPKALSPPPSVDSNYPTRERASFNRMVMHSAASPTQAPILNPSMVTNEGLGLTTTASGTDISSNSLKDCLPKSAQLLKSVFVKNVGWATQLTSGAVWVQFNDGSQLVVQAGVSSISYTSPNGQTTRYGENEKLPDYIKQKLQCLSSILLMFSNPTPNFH

[21] = biological target: Proto-oncogene tyrosine-protein kinase receptor Ret (Homo sapiens) (UniProt P07949); test: Inhibition of human RET (713 to 1014 amino acid residues) expressed in bacterial system assessed as enzyme activity at 10 uM by KINOMEScan assay; parameters: scale not given: the % may be the effect or the level left; how it was run: as §2
[22] = biological target: Testis-specific serine/threonine-protein kinase 1 (Homo sapiens) (UniProt Q9BXA7); test: Inhibition of full length human TSSK1B expressed in bacterial system assessed as enzyme activity at 10 uM by KINOMEScan assay; parameters: scale not given: the % may be the effect or the level left; how it was run: as §1
[23] = biological target: Serine/threonine-protein kinase 32C (Homo sapiens) (UniProt Q86UX6); test: Inhibition of human YANK3 (68 to 486 amino acid residues) expressed in bacterial system assessed as enzyme activity at 10 uM by KINOMEScan assay; parameters: scale not given: the % may be the effect or the level left; how it was run: as §3
Serine/threonine-protein kinase 32C (Homo sapiens), sequence (Q86UX6 whole entry, the tested form may be a part): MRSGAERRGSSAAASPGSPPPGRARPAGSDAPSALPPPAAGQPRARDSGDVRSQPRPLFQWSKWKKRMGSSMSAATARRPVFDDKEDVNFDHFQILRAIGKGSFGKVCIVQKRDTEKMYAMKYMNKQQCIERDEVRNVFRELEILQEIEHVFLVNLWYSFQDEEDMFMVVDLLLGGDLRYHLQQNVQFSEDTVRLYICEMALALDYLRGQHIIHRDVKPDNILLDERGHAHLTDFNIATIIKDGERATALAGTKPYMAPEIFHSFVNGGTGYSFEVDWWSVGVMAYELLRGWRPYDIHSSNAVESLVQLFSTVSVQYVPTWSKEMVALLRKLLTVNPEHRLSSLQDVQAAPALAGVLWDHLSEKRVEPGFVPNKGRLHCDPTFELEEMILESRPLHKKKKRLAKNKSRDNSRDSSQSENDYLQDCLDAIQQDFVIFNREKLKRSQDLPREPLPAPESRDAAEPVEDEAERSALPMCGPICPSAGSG

[24] = biological target: Serine/threonine-protein kinase pim-3 (Homo sapiens) (UniProt Q86V86); test: Inhibition of PIM3 (unknown origin)
[25] = biological target: Cyclin-dependent kinase (Homo sapiens) (UniProt P06493+P11802+P24941+Q00535+Q00534+P50613+Q00526+Q00536+Q07002+P49336+Q00537+P21127+Q96Q40+Q9BWU1+O94921+P50750+Q15131+Q14004+Q8IZL9+Q9NYV4); test: Share of MOE computational kinase hits for CDK

Tyrosine-protein kinase ABL1 (Homo sapiens), sequence (P00519 whole entry, the tested form may be a part): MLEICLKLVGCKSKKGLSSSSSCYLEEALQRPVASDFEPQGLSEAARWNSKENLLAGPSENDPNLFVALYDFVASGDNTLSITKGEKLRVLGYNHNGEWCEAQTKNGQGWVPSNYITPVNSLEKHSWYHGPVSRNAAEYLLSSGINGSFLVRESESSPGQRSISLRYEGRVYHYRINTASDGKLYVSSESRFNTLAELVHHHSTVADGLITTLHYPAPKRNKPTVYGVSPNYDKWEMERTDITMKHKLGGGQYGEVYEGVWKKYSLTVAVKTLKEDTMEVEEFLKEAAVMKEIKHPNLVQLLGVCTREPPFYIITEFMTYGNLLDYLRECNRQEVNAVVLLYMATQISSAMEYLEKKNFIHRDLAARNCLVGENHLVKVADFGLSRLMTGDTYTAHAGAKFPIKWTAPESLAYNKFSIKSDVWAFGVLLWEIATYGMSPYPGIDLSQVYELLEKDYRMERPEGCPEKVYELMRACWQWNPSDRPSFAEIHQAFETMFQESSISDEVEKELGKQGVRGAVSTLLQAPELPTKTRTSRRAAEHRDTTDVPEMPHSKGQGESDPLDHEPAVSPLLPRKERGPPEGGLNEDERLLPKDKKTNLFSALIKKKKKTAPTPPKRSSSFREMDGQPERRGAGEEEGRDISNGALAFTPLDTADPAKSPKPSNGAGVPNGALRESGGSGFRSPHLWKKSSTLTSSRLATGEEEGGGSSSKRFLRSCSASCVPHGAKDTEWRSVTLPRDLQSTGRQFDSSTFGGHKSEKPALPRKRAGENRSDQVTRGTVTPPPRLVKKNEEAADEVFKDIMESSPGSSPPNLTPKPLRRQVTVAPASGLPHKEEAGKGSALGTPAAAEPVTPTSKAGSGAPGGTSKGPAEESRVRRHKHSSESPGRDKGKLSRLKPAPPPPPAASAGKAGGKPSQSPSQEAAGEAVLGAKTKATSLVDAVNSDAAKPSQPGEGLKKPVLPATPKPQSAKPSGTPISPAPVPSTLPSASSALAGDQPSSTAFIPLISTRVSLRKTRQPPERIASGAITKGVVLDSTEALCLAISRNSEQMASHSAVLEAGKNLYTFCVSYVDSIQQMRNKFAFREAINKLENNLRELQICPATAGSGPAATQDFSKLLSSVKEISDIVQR

With `O=C1C2=C(C(=O)c3c(O)ccc(O)c31)[C@@H](O)[C@@H](O)[C@@H](O)C2` as the molecule, how does the Activity [1] read?
The Activity was 88%.

What about the Activity [2] of the same molecule?
Its Activity is 100%.

And the Activity [3]?
Its Activity is 100%.

And the Activity [4]?
The Activity was 100%.

And the Activity [5]?
Its Activity is 92%.

And the Activity [6]?
Its Activity is 79%.

And the Activity [7]?
Its Activity is 90%.

What about the Activity [8] of the same molecule?
The Activity was 100%.

What about the Activity [9] of the same molecule?
The Activity was 93%.

And the Activity [10]?
Its Activity is 87%.

And the Activity [11]?
Its Activity is 96%.

And the Activity [12]?
Its Activity is 86%.

What about the Activity [13] of the same molecule?
The Activity was 92%.

And the Activity [14]?
The Activity was 100%.

What about the Activity [15] of the same molecule?
Its Activity is 99%.

And the Activity [16]?
Its Activity is 57%.

What about the Activity [17] of the same molecule?
Its Activity is 100%.

What about the Activity [18] of the same molecule?
The Activity was 100%.

And the Activity [19]?
The Activity was 96%.

And the Activity [20]?
The Activity was 89%.

And the Activity [21]?
The Activity was 100%.

And the Activity [22]?
The Activity was 89%.

And the Activity [23]?
Its Activity is 89%.

And the % of MOE kinase hits [24]?
The % of MOE kinase hits was 29%.

And the % of MOE kinase hits [25]?
Its % of MOE kinase hits is 7%.
